# Results from ChEMBL document CHEMBL2413031, “Synthesis and tubulin-binding properties of non-symmetrical click C5-curcuminoids” (Bioorg Med Chem, 2013).
# Calls of active or inactive are those of the source. No cut-off for these calls is given here.
# How the values were obtained:
# MeWo [1] = experiment: Cytotoxicity against human MeWo cells assessed as cell viability at 10 uM after 48 hrs by MTT assay relative to vehicle-treated control; format: functional; conditions: read-out: Activity
# Summary of the method: (§1)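 MeWo melanoma cells (DMEM, 10% FBS, 2 mM L-glutamine, penicillin/streptomycin 100 µg/mL) grown 48 h with or without compound. Washed twice in Locke's solution (HEPES pH 7.6), then MTT 250 µg/mL for 90 min. Screening at 10 µM fixed concentration against untreated control. Concentration–response: mean + S.D. of 8–16 replicates from 4 separate experiments.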
# MeWo [2] = experiment: Cytotoxicity against human MeWo cells assessed as cell viability after 48 hrs by MTT assay; format: functional, cell-based; summary of the method: as §1
# [3] = Cytotoxicity against human SH-SY5Y cells assessed as cell viability after 48 hrs by MTT assay; format: functional, cell-based
# Summary of the method: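 SH-SY5Y neuroblastoma cells in 50% DMEM/50% F-12 with 10% FBS, treated 48 h across a concentration range. Viability by MTT: cells washed twice in Locke's solution (pH 7.6), then 90 min with MTT 250 µg/mL. Mean + S.D. of 8–16 replicates from 4 separate experiments.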
# Tubulin (Homo sapiens) [4] = biological target: T1, Tubulin (Homo sapiens) (UniProt P68371+Q9H4B7+P0DPH7+P68366+Q13509+Q71U36+P04350+Q3ZCM7+P07437+P68363+Q9BQE3+Q6PEY2+Q13885+Q9BVA1+Q9BUF5); experiment: Inhibition of alpha-tubulin polymerization in human MeWo cells at 3 X IC50 after 16 hrs by Western blot analysis in presence of paclitaxel; format: cell-based
# Summary of the method: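 MeWo cells in flasks, treated 16 h at 3× IC50 or left untreated. Trypsinised and lysed 10 min at RT in hypotonic buffer (20 mM Tris-HCl pH 6.8, 1 mM MgCl2, 2 mM EGTA, 0.5% NP-40, protease inhibitors) containing paclitaxel. Equal protein centrifuged 13000 rpm, 15 min. Pellet (polymerized) and supernatant (free) α-tubulin compared by SDS-PAGE/western blot, chemiluminescence. Three experiments; CA-4 positive control.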
# Tubulin (Homo sapiens) [5] = biological target: T1, Tubulin (Homo sapiens); experiment: Inhibition of alpha-tubulin polymerization in human MeWo cells at 3 X IC50 after 16 hrs by immunofluorescence microscopic analysis; format: cell-based
# Summary of the method: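 MeWo cells on glass coverslips, drug-treated at 3× IC50, 16 h per the legend (24 h in methods). Stained with anti-tubulin (1:1000, 20 min RT), Alexa 488 secondary and nuclear dye, imaged at 63× oil. Representative of three experiments.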
# MeWo [6] = experiment: Antitubulinic activity in human MeWo cells assessed as blockade in G2/M phase at 3 X IC50 after 16 hrs by propidium iodide staining-based FACS analysis; format: functional, cell-based
# Summary of the method: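 MeWo cells (DMEM, 10% FBS, 2 mM L-glutamine, pen/strep) exposed 16 h to vehicle or compound. Washed once in PBS, then fixed in ice-cold 30:70 PBS/EtOH and held at −20 °C before DNA-content flow cytometry. Histograms shown are representative of three separate experiments.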
SMILES,viability at 10 µM (MeWo [1]) [%],further results
O=C(/C=C(O)/C=C/c1ccc(O)cc1)c1ccc(O)cc1,77,
O=C(/C=C(O)/C=C/c1ccc(O)cc1)c1ccccc1,90,
COc1cc(/C=C/C(=O)CC(=O)/C=C/c2ccc(O)c(OC)c2)ccc1O [CURCUMIN],90,IC50 (MeWo [2]): 35.5 µM; IC50 [3]: 11.4 µM; inhibition (Tubulin (Homo sapiens) [4]): Active; inhibition (Tubulin (Homo sapiens) [5]): Active; Activity (MeWo [6]): Active
COc1cccc(/C=C/c2cc(-c3ccc(O)c(OC)c3)[nH]n2)c1,27,IC50 (MeWo [2]): 3.6 µM; IC50 [3]: 10.6 µM; inhibition (Tubulin (Homo sapiens) [4]): Active; inhibition (Tubulin (Homo sapiens) [5]): Active; Activity (MeWo [6]): Active
Oc1ccc(/C=C/c2cc(-c3ccccc3)[nH]n2)cc1,98,
COc1cc(-c2cc(/C=C/c3cc(OC)c(OC)c(OC)c3)n[nH]2)ccc1O,75,
COc1cc(/C=C/c2cc(-c3ccc(O)cc3)[nH]n2)cc(OC)c1,38,IC50 (MeWo [2]): 5.7 µM; IC50 [3]: 10.6 µM; inhibition (Tubulin (Homo sapiens) [4]): Active; inhibition (Tubulin (Homo sapiens) [5]): Active; Activity (MeWo [6]): Active
COc1cc(/C=C/C(O)=C/C(=O)c2ccccc2)cc(OC)c1,92,
COc1cc(C(=O)/C=C(O)/C=C/c2cc(OC)c(OC)c(OC)c2)ccc1O,89,
COc1cc(/C=C/c2cc(-c3ccccc3)[nH]n2)cc(OC)c1OC,89,
COc1cc(/C=C/c2cc(-c3ccccc3)[nH]n2)ccc1O,51,
COc1cc(-c2cc(/C=C/c3ccc(O)cc3)n[nH]2)ccc1O,95,
Oc1ccc(/C=C/c2cc(-c3ccc(O)cc3)[nH]n2)cc1,87,
COc1cc(/C=C/C(O)=C/C(=O)c2ccccc2)cc(OC)c1OC,93,
COc1cc(/C=C/c2cc(-c3ccccc3)[nH]n2)cc(OC)c1,90,
COc1ccc(/C=C/c2cc(-c3ccc(O)c(OC)c3)[nH]n2)cc1,92,

SMILES,viability at 10 µM (MeWo [1]) [%],further results
COc1ccc(/C=C/c2cc(-c3ccccc3)[nH]n2)cc1,92,
COc1cc(/C=C/C(O)=C/C(=O)c2ccc(O)cc2)ccc1O,89,
COc1ccc(/C=C/C(O)=C/C(=O)c2ccc(O)c(OC)c2)cc1,84,
COc1ccc(/C=C/C(O)=C/C(=O)c2ccc(O)cc2)cc1,93,
COc1cc(/C=C/c2cc(-c3ccc(O)cc3)[nH]n2)cc(OC)c1OC,85,
COc1cc(/C=C/c2cc(-c3ccc(O)cc3)[nH]n2)ccc1O,69,
COc1cc(/C=C/C(O)=C/C(=O)c2ccc(O)c(OC)c2)ccc1O,97,
COc1cc(/C=C/C(O)=C/C(=O)c2ccc(O)c(OC)c2)cc(OC)c1,88,
COc1cc(/C=C/c2cc(-c3ccc(O)c(OC)c3)[nH]n2)cc(OC)c1,43,IC50 (MeWo [2]): 4.8 µM; IC50 [3]: 11.8 µM; inhibition (Tubulin (Homo sapiens) [4]): Active; inhibition (Tubulin (Homo sapiens) [5]): Active; Activity (MeWo [6]): Active
COc1ccc(/C=C/C(O)=C/C(=O)c2ccccc2)cc1,90,
COc1cc(/C=C/C(O)=C/C(=O)c2ccc(O)cc2)cc(OC)c1,90,
COc1cc(/C=C/C(O)=C/C(=O)c2ccc(O)cc2)cc(OC)c1OC,85,
COc1cc(/C=C/C(O)=C/C(=O)c2ccccc2)ccc1O,90,
COc1cc(/C=C/c2cc(-c3ccc(O)c(OC)c3)[nH]n2)ccc1O,36,IC50 (MeWo [2]): 3.7 µM; IC50 [3]: 4 µM; inhibition (Tubulin (Homo sapiens) [4]): Active; inhibition (Tubulin (Homo sapiens) [5]): Active; Activity (MeWo [6]): Active
COc1ccc(/C=C/c2cc(-c3ccc(O)cc3)[nH]n2)cc1,81,
COc1cc(C(=O)/C=C(O)/C=C/c2ccc(O)cc2)ccc1O,98,
